From ChEMBL document CHEMBL2010647, “N-Methylated sst2 Selective Somatostatin Cyclic Peptide Analogue as a Potent Candidate for Treating Neurogenic Inflammation” (ACS Med Chem Lett, 2011) come the findings set out here.

As a reminder, the inhibition in vivo is the percentage by which the read-out fell short of the control. As usually defined, the IC50 is the concentration needed to halve the response being measured.

Molecules are shown by their SMILES. Activity calls are given as the source filed them. No cut-off for these calls is given here.

For one assay, the system named is Rattus norvegicus. Put plainly: Antiinflammatory activity in rat assessed as inhibition of mustard oil-evoked acute neurogenic plasma protein extravasation in paw skin at 100 ug/kg, ip […] administered 10 mins before induction of inflammation. It is filed as functional. The essentials:
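Rats received peptide 100 μg/kg ip 10 min before inflammation was induced with 1% mustard oil on dorsal paw skin; solvent-only controls run alongside. Read-out: Evans blue accumulated per g wet skin, given as mean + SEM, n = 6–10. Tested in blocks of 14–15 rats per day over 6 days, with treatments randomized. Mann–Whitney U test vs solvent.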

Assay [1] addresses Somatostatin receptor type 1 (Homo sapiens, UniProt P30872). Nature of the assay: Binding affinity to human sst1 by in vitro receptor autoradiography assay.
The target in assay [2] is Somatostatin receptor type 4 (Homo sapiens, UniProt P31391). Nature of the assay: Binding affinity to human sst4 by in vitro receptor autoradiography assay.
Somatostatin receptor type 4, sequence (P31391 whole entry): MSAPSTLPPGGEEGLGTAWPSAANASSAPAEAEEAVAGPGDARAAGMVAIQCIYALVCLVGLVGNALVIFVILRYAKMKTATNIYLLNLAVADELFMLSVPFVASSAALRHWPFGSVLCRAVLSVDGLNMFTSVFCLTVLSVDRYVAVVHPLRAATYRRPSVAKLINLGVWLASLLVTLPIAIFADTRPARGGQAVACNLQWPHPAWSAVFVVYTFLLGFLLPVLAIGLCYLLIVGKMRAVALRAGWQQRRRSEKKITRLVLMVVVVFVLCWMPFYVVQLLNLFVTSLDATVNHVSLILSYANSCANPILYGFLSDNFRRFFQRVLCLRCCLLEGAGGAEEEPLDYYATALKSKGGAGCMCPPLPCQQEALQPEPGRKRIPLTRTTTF
Assay [3] has as its target Somatostatin receptor type 3 (Homo sapiens, UniProt P32745). Put plainly: Binding affinity to human sst3 by in vitro receptor autoradiography assay.
The target in assay [4] is Somatostatin receptor type 2 (Rattus norvegicus) (UniProt P30680). Put plainly: Inhibition of sst2 in rat trachea assessed as effect on EFS-induced CGRP release in stimulated and poststimulated tracheal fraction at 500 nM after 8 mins by radioimmunoassay technique relative to control. It is filed as tissue-based. Details: scale not given: the % may be the effect or the level left. The essentials: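 Whole tracheae from exsanguinated, deeply anaesthetised rats, two per 1.8 mL organ bath, equilibrated 60 min with oxygenated Krebs (pH 7.2, 37 °C, 1 mL/min perfusion). Three static 8 min fractions; EFS (40 V, 0.1 ms, 10 Hz, 120 s) in the second. Peptide (500 nM) added at the start of fractions 2 and 3. CGRP measured by RIA in 200 μL samples, normalised to wet tissue weight; n = 5.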
Somatostatin receptor type 2 (Rattus norvegicus), sequence (P30680 whole entry, the tested form may be a part): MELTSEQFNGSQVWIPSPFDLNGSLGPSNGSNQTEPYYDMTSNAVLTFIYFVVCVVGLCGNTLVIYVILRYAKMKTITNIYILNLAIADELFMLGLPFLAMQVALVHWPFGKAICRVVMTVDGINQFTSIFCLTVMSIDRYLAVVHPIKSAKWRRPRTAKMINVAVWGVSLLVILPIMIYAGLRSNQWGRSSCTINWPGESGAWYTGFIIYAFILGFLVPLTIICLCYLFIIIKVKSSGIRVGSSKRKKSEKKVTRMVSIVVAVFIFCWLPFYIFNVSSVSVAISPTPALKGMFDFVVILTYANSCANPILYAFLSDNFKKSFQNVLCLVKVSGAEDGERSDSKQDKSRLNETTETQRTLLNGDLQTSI

Assay [5] deals with Somatostatin receptor type 5 (Homo sapiens, UniProt P35346). Put plainly: Binding affinity to human sst5 by in vitro receptor autoradiography assay.
Somatostatin receptor type 5, sequence (P35346 whole entry): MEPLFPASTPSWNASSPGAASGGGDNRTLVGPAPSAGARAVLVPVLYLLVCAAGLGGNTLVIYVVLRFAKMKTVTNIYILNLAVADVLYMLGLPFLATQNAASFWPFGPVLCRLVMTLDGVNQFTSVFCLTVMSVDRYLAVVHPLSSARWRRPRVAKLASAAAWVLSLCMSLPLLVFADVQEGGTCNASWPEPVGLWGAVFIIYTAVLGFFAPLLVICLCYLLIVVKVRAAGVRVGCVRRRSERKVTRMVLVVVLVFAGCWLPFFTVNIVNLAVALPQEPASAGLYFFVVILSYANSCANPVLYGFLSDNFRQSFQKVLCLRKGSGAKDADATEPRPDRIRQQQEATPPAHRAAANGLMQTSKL
For assay [6], the target named is Somatostatin receptor type 2 (Homo sapiens, UniProt P30874). Put plainly: Binding affinity to human sst2 by in vitro receptor autoradiography assay.
Somatostatin receptor type 2, sequence (P30874 whole entry): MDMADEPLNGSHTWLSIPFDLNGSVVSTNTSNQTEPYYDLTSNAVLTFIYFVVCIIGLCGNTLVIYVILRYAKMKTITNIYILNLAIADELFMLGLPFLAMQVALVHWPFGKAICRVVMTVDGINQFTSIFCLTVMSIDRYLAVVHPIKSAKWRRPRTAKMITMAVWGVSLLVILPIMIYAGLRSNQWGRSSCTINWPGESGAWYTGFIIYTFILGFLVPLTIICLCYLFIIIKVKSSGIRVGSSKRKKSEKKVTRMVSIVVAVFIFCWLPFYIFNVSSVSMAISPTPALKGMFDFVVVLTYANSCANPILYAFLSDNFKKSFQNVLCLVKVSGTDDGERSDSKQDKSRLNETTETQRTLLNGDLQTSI

Somatostatin receptor type 3, sequence (P32745 whole entry, the tested form may be a part): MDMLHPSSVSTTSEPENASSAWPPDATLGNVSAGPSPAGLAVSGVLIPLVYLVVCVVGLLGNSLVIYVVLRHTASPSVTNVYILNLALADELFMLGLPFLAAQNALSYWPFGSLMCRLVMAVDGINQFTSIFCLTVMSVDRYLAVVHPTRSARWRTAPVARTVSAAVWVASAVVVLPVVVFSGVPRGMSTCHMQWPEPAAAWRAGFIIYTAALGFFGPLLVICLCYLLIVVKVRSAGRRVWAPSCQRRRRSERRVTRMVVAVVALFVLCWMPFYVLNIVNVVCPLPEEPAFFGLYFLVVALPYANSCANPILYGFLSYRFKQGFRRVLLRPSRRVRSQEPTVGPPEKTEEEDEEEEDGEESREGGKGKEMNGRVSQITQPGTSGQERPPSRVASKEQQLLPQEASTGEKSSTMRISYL
Somatostatin receptor type 1, sequence (P30872 whole entry): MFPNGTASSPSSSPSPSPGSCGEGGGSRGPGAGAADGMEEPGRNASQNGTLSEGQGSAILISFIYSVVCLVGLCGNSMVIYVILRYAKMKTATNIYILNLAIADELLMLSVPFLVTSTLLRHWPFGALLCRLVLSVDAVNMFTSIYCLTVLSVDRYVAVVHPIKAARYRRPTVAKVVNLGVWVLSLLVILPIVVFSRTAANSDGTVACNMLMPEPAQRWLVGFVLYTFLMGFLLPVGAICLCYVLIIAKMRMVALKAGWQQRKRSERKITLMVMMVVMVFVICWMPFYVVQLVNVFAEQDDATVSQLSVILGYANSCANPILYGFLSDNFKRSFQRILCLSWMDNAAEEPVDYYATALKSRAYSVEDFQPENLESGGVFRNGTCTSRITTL

In the case of `CC(C)[C@@H]1NC(=O)[C@H](CCCCN)N(C)C(=O)[C@@H](Cc2c[nH]c3ccccc23)N(C)C(=O)[C@H](Cc2ccc(O)cc2)NC(=O)[C@H](C)N(C)C(=O)[C@H](Cc2ccccc2)N(C)C1=O`, the inhibition in vivo at 0.1 mg/kg in the assay with Rattus norvegicus stood at 40%. Besides, the IC50 was greater than 1 µM in assay [1]; greater than 1 µM in assay [2]; 0.2 µM in assay [3]; 0.263 µM in assay [5]; 0.044 µM in assay [6]. In addition, the Activity in assay [4] amounted to 100%.
`CC(C)[C@@H]1NC(=O)[C@H](CCCCN)NC(=O)[C@@H](Cc2c[nH]c3ccccc23)N(C)C(=O)[C@H](Cc2ccc(O)cc2)NC(=O)[C@H](C)N(C)C(=O)[C@H](Cc2ccccc2)NC1=O`: the 50% inhibitory concentration (IC50) in assay [1] was greater than 1 µM; in assay [2] it was greater than 1 µM; in assay [3], 0.205 µM; in assay [5], 0.126 µM; in assay [6] it was 0.0055 µM. Further, the Activity in assay [4] is 360%.
As for `CC(C)[C@@H]1NC(=O)[C@H](CCCCN)NC(=O)[C@@H](Cc2c[nH]c3ccccc23)NC(=O)[C@H](Cc2ccc(O)cc2)NC(=O)[C@H](C)N(C)C(=O)[C@H](Cc2ccccc2)NC1=O` [SEGLITIDE], the figures for the IC50 in assay [1], in assay [3] and in assay [5] were greater than 1 µM, 0.105 µM and 0.081 µM, respectively. The Activity in assay [4] is 294%.
With `CC(C)[C@@H]1NC(=O)[C@H](CCCCN)N(C)C(=O)[C@@H](Cc2c[nH]c3ccccc23)N(C)C(=O)[C@H](Cc2ccc(O)cc2)NC(=O)[C@H](C)N(C)C(=O)[C@H](Cc2ccccc2)NC1=O`, the inhibition entry in the assay on Rattus norvegicus is “inactive”. Also, the IC50 in assay [1] is greater than 1 µM; in assay [2] it was greater than 1 µM; in assay [3] it was 0.172 µM; in assay [5], 0.196 µM; in assay [6], 0.0031 µM. In assay [4], the Activity turned out to be 153%.
Regarding `CC(C)[C@@H]1NC(=O)[C@H](CCCCN)NC(=O)[C@@H](Cc2c[nH]c3ccccc23)N(C)C(=O)[C@H](Cc2ccc(O)cc2)NC(=O)[C@H](C)N(C)C(=O)[C@H](Cc2ccccc2)N(C)C1=O`, the IC50 was greater than 1 µM in assay [1]; greater than 1 µM in assay [2]; 0.082 µM in assay [3]; 0.076 µM in assay [5]; 0.045 µM in assay [6]. The Activity in assay [4] came out at 268%.
Take `CC(C)[C@@H]1NC(=O)[C@H](CCCCN)NC(=O)[C@@H](Cc2c[nH]c3ccccc23)NC(=O)[C@H](Cc2ccc(O)cc2)NC(=O)[C@H](C)N(C)C(=O)[C@H](Cc2ccccc2)N(C)C1=O`: the IC50 was greater than 1 µM in assay [1]; greater than 1 µM in assay [2]; 0.098 µM in assay [3]; 0.053 µM in assay [5]; 0.0044 µM in assay [6]. Also, the Activity in assay [4] worked out at 355%.
For the compound `CC(C)[C@@H]1NC(=O)[C@H](CCCCN)N(C)C(=O)[C@@H](Cc2c[nH]c3ccccc23)NC(=O)[C@H](Cc2ccc(O)cc2)NC(=O)[C@H](C)N(C)C(=O)[C@H](Cc2ccccc2)NC1=O`, the inhibition entry with Rattus norvegicus is “inactive”. Further, the IC50 in assay [1] was greater than 1 µM; in assay [2], greater than 1 µM; in assay [3] it was 0.308 µM; in assay [5] it was 0.247 µM; in assay [6] it was 0.0042 µM. Besides, in assay [4], the Activity is 182%.
Take `CC(C)[C@@H]1NC(=O)[C@H](CCCCN)N(C)C(=O)[C@@H](Cc2c[nH]c3ccccc23)NC(=O)[C@H](Cc2ccc(O)cc2)NC(=O)[C@H](C)N(C)C(=O)[C@H](Cc2ccccc2)N(C)C1=O`: the concentration for half-maximal inhibition (IC50) in assay [1] was greater than 1 µM; in assay [2], 0.373 µM; in assay [3], 0.175 µM; in assay [5] it was 0.137 µM; in assay [6], 0.0041 µM. Moreover, the Activity in assay [4] worked out at 343%.
